Results published in ChEMBL document CHEMBL3763157, “Synthesis and biological evaluation of novel orally available 1-phenyl-6-aminouracils containing dimethyldihydrobenzofuranol structure for the treatment of allergic skin diseases” (Bioorg Med Chem Lett, 2016).
≈ marks a conversion by molar mass, not a printed value. One block for each compound: values may come before it. Calls of active or inactive are those of the source. The calls are words filed in the database; no cut-off is given here.

Legend:
Mus musculus [1] = assay: Antiinflammatory activity in ICR mouse assessed as inhibition of picryl chloride-induced contact hypersensitivity reaction administered topically on left ear after 24 hrs; type: functional
Method in brief: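 Mice sensitized with picryl chloride; test agent applied topically at 0.1 mg/ear in acetone. Percent inhibition is the drug-treated group's percent response relative to the control group, n = 5, reported as the mean of 5 animals.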

[2] = Antioxidant activity assessed as suppression of H2O2/cobalt2+-mediated hydroxyl radical formation by luminol-based […] assay; type: physicochemical
[3] = Antioxidant activity assessed as suppression of H2O2/DETAPAC-Fe2+-mediated hydroxyl radical formation by measuring oxidation of dihydrorhodamine after 5 mins by fluorescence assay; type: physicochemical
Mus musculus [4] = assay: Antiinflammatory activity in mouse assessed as inhibition of picryl chloride-induced contact hypersensitivity reaction at 10 mg/kg, po administered 30 mins prior to picryl chloride challenge; type: functional, organism-based
Method in brief: (§1)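 Mice sensitized with picryl chloride one week before the study. Oral dose given 30 min before picryl chloride challenge. Data are mean ± SEM, n = 5/group, analysed by Dunnett's test.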

[5] = Volume of distribution at steady state in mouse at 1 mg/kg, iv; type: ADME, organism-based; details: in vivo, read-out: Vdss
Method in brief: (§2)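 Mouse plasma PK after a single 1 mg/kg iv injection. Clearance (mL/min/kg) and steady-state volume of distribution (L/kg) derived from the plasma concentration profile.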

Mus musculus [6] = assay: Antipruritic activity in mouse assessed as inhibition of substance P-induced pruritus at 10 mg/kg administered 30 mins prior to substance P challenge measured over 60 mins; type: functional, organism-based
Method in brief: (§3)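 Oral dose given 30 min before substance P challenge. Scratches counted over 60 min. Data are mean ± SEM, n = 7–8/group, analysed by Dunnett's test.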

[7] = AUC in mouse at 10 mg/kg, po; type: ADME, organism-based; details: in vivo
Method in brief: (§4)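 Mouse pharmacokinetic study with single dosing, intravenous at 1 mg/kg or oral at 10 mg/kg. Plasma drug concentrations were measured, and AUC was taken from the plasma concentration curve. The same study also gave CL and Vdss (iv), Cmax (po) and oral bioavailability.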

Liver microsome [8] = assay: Metabolic stability in human liver microsomal fraction assessed per mg of protein; type: ADME; details: microsomes
Method in brief: (§5)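 Metabolic stability measured in human or rat liver microsomal fraction. Reported as mL/min/mg protein.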

[9] = biological target: Dual specificity mitogen-activated protein kinase kinase; MEK1/2 (Homo sapiens) (UniProt P36507+Q02750); assay: Inhibition of MEK1/2 (unknown origin); type: protein assay
[10] = Clearance in mouse at 1 mg/kg, iv; type: ADME, organism-based; details: in vivo; method in brief: as §2
[11] = Solubility of the compound in phosphate buffer solution at pH 7.4; type: physicochemical
Method in brief: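 Solubility taken as the amount dissolved in phosphate buffer solution at pH 7.4, in […].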

[12] = Oral bioavailability in mouse at 10 mg/kg; type: ADME, organism-based; details: in vivo
Method in brief: (§6)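 Mouse plasma PK after 10 mg/kg oral dosing. Cmax in ng/mL. Bioavailability derived from oral AUC compared with AUC after a 1 mg/kg iv dose.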

[13] = Cmax in mouse at 10 mg/kg, po; type: ADME, organism-based; design: dose 10 mg/kg, route oral; details: in vivo; method in brief: as §6
[14] = AUC in mouse at 1 mg/kg, iv; type: ADME, organism-based; details: in vivo; method in brief: as §4
Liver microsome [15] = assay: Metabolic stability in rat liver microsomal fraction assessed per mg of protein; type: ADME; details: microsomes; method in brief: as §5
Mus musculus [16] = assay: Antiinflammatory activity in po dosed mouse assessed as inhibition of picryl chloride-induced contact hypersensitivity reaction administered 30 mins prior to picryl chloride challenge; type: functional, organism-based; method in brief: as §1
[17] = Apparent permeability in human Caco2 cells; type: ADME, cell-based; details: Caco-2
Method in brief: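 Caco-2 monolayer permeability reported as apparent permeability (Papp), in units of 10^-6 cm/s.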

Mus musculus [18] = assay: Antipruritic activity in mouse assessed as inhibition of substance P-induced pruritus at 30 mg/kg administered 30 mins prior to substance P challenge measured over 60 mins; type: functional, organism-based; method in brief: as §3

Sequence of Dual specificity mitogen-activated protein kinase kinase; MEK1/2 (Homo sapiens) (P36507 whole entry, looked up): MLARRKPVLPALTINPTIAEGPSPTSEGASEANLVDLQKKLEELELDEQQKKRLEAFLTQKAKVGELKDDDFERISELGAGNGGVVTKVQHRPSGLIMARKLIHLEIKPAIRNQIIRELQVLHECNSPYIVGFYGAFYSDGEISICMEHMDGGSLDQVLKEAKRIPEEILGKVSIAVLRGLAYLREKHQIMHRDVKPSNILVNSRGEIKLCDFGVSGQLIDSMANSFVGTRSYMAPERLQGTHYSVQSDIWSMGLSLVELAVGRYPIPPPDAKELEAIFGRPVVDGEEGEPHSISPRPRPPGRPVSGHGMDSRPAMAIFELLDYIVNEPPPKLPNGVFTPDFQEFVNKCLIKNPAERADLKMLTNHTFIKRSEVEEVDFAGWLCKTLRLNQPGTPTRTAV
Sequence of Dual specificity mitogen-activated protein kinase kinase; MEK1/2 (Homo sapiens) (Q02750 whole entry, looked up): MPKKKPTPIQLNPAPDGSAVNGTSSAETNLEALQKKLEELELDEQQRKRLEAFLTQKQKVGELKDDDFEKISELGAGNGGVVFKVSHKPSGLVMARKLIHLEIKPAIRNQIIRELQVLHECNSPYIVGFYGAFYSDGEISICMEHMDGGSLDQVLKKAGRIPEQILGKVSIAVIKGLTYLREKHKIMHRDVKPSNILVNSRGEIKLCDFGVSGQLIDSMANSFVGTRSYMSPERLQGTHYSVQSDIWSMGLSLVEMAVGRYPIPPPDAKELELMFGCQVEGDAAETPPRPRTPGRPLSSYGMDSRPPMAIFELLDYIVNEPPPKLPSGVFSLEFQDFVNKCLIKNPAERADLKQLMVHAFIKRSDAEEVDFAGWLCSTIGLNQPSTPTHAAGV

SMILES: CCOc1cccc(-n2c(N)c(NC(=O)c3c(C)c(O)c(C)c4c3OC(C)(C)C4)c(=O)n(C)c2=O)c1
- inhibition (INH) (Mus musculus [1]): 16%

- IC50 [2]: 9.7 µM
- IC50 [3]: 24 µM
SMILES: Cc1c(C)c2c(c(C)c1O)CCC(C)(C(=O)O)O2 (stereo unspecified) [TROLOX]

SMILES: C[C@]12C=CC(=O)C=C1CC[C@@H]1[C@@H]2[C@@H](O)C[C@@]2(C)[C@H]1CC[C@]2(O)C(=O)CO
- inhibition (Mus musculus [4]): Active

- IC50 [2]: 82 µM
- IC50 [3]: 54 µM
SMILES: O=C1O[C@H]([C@@H](O)CO)C(O)=C1O [ASCORBIC ACID]

SMILES: Cc1ccc(-n2c(N)c(NC(=O)c3c(C)c(O)c(C)c4c3OC(C)(C)C4)c(=O)n(C)c2=O)cc1C
- inhibition (INH) (Mus musculus [1]): 45%

SMILES: Cc1c(O)c(C)c(C(=O)Nc2c(N)n(-c3cccc(F)c3)c(=O)n(C)c2=O)c2c1CC(C)(C)O2
- inhibition (INH) (Mus musculus [1]): 10%

SMILES: Cc1ccc(-n2c(N)c(NC(=O)c3c(C)c(O)c(C)c4c3OC(C)(C)C4)c(=O)n(C)c2=O)cc1
- inhibition (INH) (Mus musculus [1]): 30%

SMILES: CCc1cccc(-n2c(N)c(NC(=O)c3c(C)c(O)c(C)c4c3OC(C)(C)C4)c(=O)n(C)c2=O)c1
- inhibition (INH) (Mus musculus [1]): 14%

- IC50 [2]: 8.6 µM
- Vd [5]: 1 L/kg
- AUC [7]: 1100 ng·h/mL
- Stability (Liver microsome [8]): 19 µL/min/mg
- inhibition [9]: Active
- clearance [10]: 18 mL/min/kg
- solubility [11]: 21 µg/mL (≈ 45.2 µM)
- bioavailability [12]: 12%
- Cmax [13]: 511 ng/mL
- AUC [14]: 927 ng·h/mL
- Stability (Liver microsome [15]): < 10 µL/min/mg
- Papp [17]: 14 ×10⁻⁶ cm/s
SMILES: Cc1cccc(-n2c(N)c(NC(=O)c3c(C)c(O)c(C)c4c3OC(C)(C)C4)c(=O)n(C)c2=O)c1
- inhibition (Mus musculus [6]): Active
- inhibition (INH) (Mus musculus [1]): 52%
- inhibition (Mus musculus [16]): Dose-dependent effect

SMILES: O=c1[nH]c2ccccc2n1CCCN1CCN(C(c2ccccc2)c2ccccc2)CC1
- inhibition (Mus musculus [18]): Active

SMILES: Cc1c(O)c(C)c(C(=O)Nc2c(N)n(-c3cccc(C(=O)O)c3)c(=O)n(C)c2=O)c2c1CC(C)(C)O2
- inhibition (INH) (Mus musculus [1]): 9%

SMILES: C=CC[C@@H]1/C=C(\C)C[C@H](C)C[C@H](OC)[C@H]2O[C@@](O)(C(=O)C(=O)N3CCCC[C@H]3C(=O)O[C@H](/C(C)=C/[C@@H]3CC[C@@H](O)[C@H](OC)C3)[C@H](C)[C@@H](O)CC1=O)[C@H](C)C[C@@H]2OC [TACROLIMUS ANHYDROUS]
- inhibition (INH) (Mus musculus [1]): 53%

SMILES: Cc1cc(C)cc(-n2c(N)c(NC(=O)c3c(C)c(O)c(C)c4c3OC(C)(C)C4)c(=O)n(C)c2=O)c1
- inhibition (INH) (Mus musculus [1]): 15%

- IC50 [2]: 12.1 µM
- IC50 [3]: 44 µM
SMILES: Cc1c(C)c2c(c(C)c1O)CC[C@@](C)(C(=O)Nc1c(N)n(-c3ccccc3)c(=O)n(C)c1=O)O2
